Laboratory results: ChEMBL document CHEMBL4196114 (ACS Med Chem Lett, 2018)

Experiments:
Leishmania infantum [1] = experiment: Antileishmanial activity against amastigote stage of Leishmania infantum infected in PMA-differentiated human THP1 cells assessed as inhibition of parasite growth after 72 hrs by Giemsa staining based light microscopy; assay type: functional, organism-based; conditions: THP-1, 72 h
Outline: (§1)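 THP-1 cells at 5×10⁵ cells/mL differentiated with 0.1 μM PMA for 48 h, then infected with metacyclic L. infantum promastigotes (1:10 macrophage:parasite) for 24 h. Washed monolayers exposed to compound for 72 h, methanol-fixed and Giemsa-stained. Percent infected macrophages versus untreated scored by light microscopy, and IC50 derived. Single-concentration values are means of two or three experiments, IC50 of two.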

THP-1 = experiment: Cytotoxicity against PMA-differentiated human THP1 cells after 72 hrs by MTT assay; assay type: cell-based; conditions: THP-1, 72 h
Outline: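 THP-1 cells at 5×10⁵ cells/mL, differentiated with 0.1 μM PMA for 48 h, then exposed to serial dilutions for 72 h. Viability read by MTT; IC50 for growth inhibition. Duplicate experiments, mean reported.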

Leishmania tropica = experiment: Antileishmanial activity against Leishmania tropica MHOM/IT/2012/ISS3130 promastigotes after 72 hrs by MTT assay; assay type: functional, organism-based; conditions: MHOM/IT/2012/ISS3130, 72 h
Outline: (§2)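 Promastigotes grown in Schneider's medium with 10% FCS at 22 °C. Assay in RPMI with 10% FCS, 20 mM Hepes and 2 mM glutamine, 5×10⁶ parasites/mL, seven serial dilutions from DMSO stocks, 72 h at 22 °C. MTT added for 3 h, pellet lysed in SDS/DMF, A550 read against 650 nm reference. IC50 given as mean of separate duplicate experiments; amphotericin B as reference.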

[2] = Selectivity index, ratio of IC50 for PMA-differentiated human THP1 cells to IC50 for amastigote stage of Leishmania infantum infected in PMA-differentiated human THP1 cells; assay type: toxicity; conditions: read-out: Ratio IC50
[3] = Selectivity index, ratio of IC50 for PMA-differentiated human THP1 cells to IC50 for Leishmania infantum MHOM/TN/80/IPT1 promastigotes; assay type: toxicity; conditions: read-out: Ratio IC50
Leishmania infantum [4] = experiment: Antileishmanial activity against amastigote stage of Leishmania infantum infected in PMA-differentiated human THP1 cells assessed as inhibition of parasite growth at 0.5 uM after 72 hrs by Giemsa staining based light microscopy relative to control; assay type: functional; conditions: THP-1, 72 h; outline: as §1
Leishmania infantum [5] = experiment: Antileishmanial activity against Leishmania infantum MHOM/TN/80/IPT1 promastigotes after 72 hrs by MTT assay; assay type: functional, organism-based; conditions: MHOM/TN/80/IPT1, 72 h; outline: as §2
[6] = Selectivity index, ratio of IC50 for PMA-differentiated human THP1 cells to IC50 for Leishmania tropica MHOM/IT/2012/ISS3130 promastigotes; assay type: toxicity; conditions: read-out: Ratio IC50
Mus musculus = experiment: Toxicity in C57Bl/6 mouse assessed as survival at 300 mg/kg, po administered as single dose measured twice daily up to 30 days; assay type: organism-based; conditions: in vivo, 720 h
Outline: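 Healthy female C57Bl/6 mice, groups of four or five, received one oral dose. Compound was first dissolved in DMSO, then suspended in 0.5% hydroxyethylcellulose-0.1% Tween 80. Behaviour and appearance were checked twice daily for 30 days. A dose counted as tolerated if all mice survived 30 days with normal appearance and behaviour.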

SMILES | IC50 (Leishmania infantum [1]) [nM] | IC50 (THP-1) [nM] | IC50 (Leishmania tropica) [nM] | selectivity ratio [2] | selectivity ratio [3] | inhibition at 0.5 µM (Leishmania infantum [4]) [%] | IC50 (Leishmania infantum [5]) [nM] | selectivity ratio [6] | Activity (Mus musculus)
N#Cc1ccc(-c2ccc(-c3ccc(CNCCCCCCCCNc4ccnc5c4CCCC5)cc3)s2)cc1 | > 1000 | 2310 | 750 | < 2.31 | 3.2 | 29.6 | 720 | 3.1 | –
Nc1cnc2cc(Cl)ccc2c1NCCCNCC12CC3CC(CC(C3)C1)C2 | – | 6390 | 1300 | – | 3.6 | – | 1770 | 4.9 | –
Fc1ccc2scc(-c3ccc(CNCCCCNc4ccnc5ccccc45)cc3)c2c1 | 650 | 2350 | 1020 | 3.61 | 1.9 | 42.7 | 1240 | 2.3 | Toxic
O=[N+]([O-])c1cnc2cc(Cl)ccc2c1NCCCNCC12CC3CC(CC(C3)C1)C2 | – | 12600 | 2240 | – | 6.6 | – | 1910 | 5.6 | –
CCN(CC)CCCNc1ccnc2c1CCCC2 | – | > 76500 | > 76500 | – | > 1 | – | > 76500 | > 1 | –
CC(CCCNCc1ccc(-c2csc3ccc(F)cc23)cc1)Nc1ccnc2cc(Cl)ccc12 (stereo not drawn) | 730 | 2440 | 910 | 3.34 | 2.5 | 36.9 | 980 | 2.7 | –
CC(CCN(C)CCC12CC3CC(CC(C3)C1)C2)Nc1ccnc2cc(Cl)ccc12 (stereo not drawn) | 1910 | 3290 | 1840 | 1.72 | 1.3 | 29.6 | 2460 | 1.8 | –
N#Cc1ccc(-c2ccc(-c3ccc(CNCCCCCCCCNc4ccnc5ccccc45)cc3)s2)cc1 | – | 1380 | 300 | – | 4 | – | 350 | 4.6 | –
CCN(CC)CCCC(C)Nc1c(N)cnc2cc(Cl)ccc12 (stereo not drawn) | – | > 59700 | 6630 | – | > 3.6 | – | 16600 | > 9 | –
Fc1ccc2scc(C#CCNCCCCNc3ccnc4ccccc34)c2c1 | – | 7110 | 1370 | – | 7 | – | 1020 | 5.2 | –
C[C@@H]1[C@H](O)[C@@H](C)/C=C/C=C/C=C/C=C/C=C/C=C/C=C/[C@H](O[C@@H]2O[C@H](C)[C@@H](O)[C@H](N)[C@@H]2O)C[C@@H]2O[C@](O)(C[C@@H](O)C[C@@H](O)[C@H](O)CC[C@@H](O)C[C@@H](O)CC(=O)O[C@H]1C)C[C@H](O)[C@H]2C(=O)O [AMPHOTERICIN B] | 210 | > 10800 | 140 | > 51.4 | > 83.1 | 95.5 | 130 | > 77.1 | –
N#Cc1ccc(-c2ccc(-c3ccc(CNCCCCCNc4ccnc5cc(Cl)ccc45)cc3)s2)cc1 | – | 8100 | 7110 | – | 1.5 | – | 5420 | 1.1 | –
c1ccc2c(NCCCCNCc3csc4ccccc34)ccnc2c1 | – | 3760 | 680 | – | 5.8 | – | 640 | 5.5 | –
Clc1ccc2c(NCCCCCNCCC34CC5CC(CC(C5)C3)C4)ccnc2c1 | – | 1810 | 660 | – | 2.5 | – | 730 | 2.7 | –
CCN(CC)CCCNc1c(N)cnc2cc(Cl)ccc12 | – | > 65200 | 9350 | – | > 3.9 | – | 16600 | > 7 | –
CN(CCCCCCCCNc1ccnc2c1CCCC2)Cc1ccc(-c2ccc(-c3ccc(C#N)cc3)s2)cc1 | – | 3680 | 800 | – | 4.4 | – | 830 | 4.6 | –
CCN(CC)CCCNc1c([N+](=O)[O-])cnc2cc(Cl)ccc12 | – | 23700 | 2770 | – | 2.7 | – | 8670 | 8.5 | –
Fc1ccc2scc(-c3ccc(CNCCCNc4ccnc5ccccc45)cc3)c2c1 | – | 2310 | 810 | – | 2.2 | – | 1030 | 2.8 | –
CC(CCNCCC12CC3CC(CC(C3)C1)C2)Nc1ccnc2ccccc12 (stereo not drawn) | – | 4900 | 2350 | – | 2 | – | 2400 | 2.1 | –
N#Cc1ccc(-c2ccc(-c3ccc(CNCCCCNc4ccnc5cc(Cl)ccc45)cc3)s2)cc1 | – | 5010 | 1940 | – | 2.2 | – | 2300 | 2.6 | –
CCN(CC)CCCC(C)Nc1c([N+](=O)[O-])cnc2cc(Cl)ccc12 (stereo not drawn) | – | > 110000 | 2960 | – | > 16.9 | – | 6490 | > 37 | –
N#Cc1ccc(-c2ccc(-c3ccc(CNCCCCNc4ccnc5ccccc45)cc3)s2)cc1 | – | 2800 | 1540 | – | 2.3 | – | 1220 | 1.8 | –
Fc1ccc2scc(CNCCCCNc3ccnc4cc(Cl)ccc34)c2c1 | > 1000 | 1910 | 500 | < 1.91 | 3.8 | 26.4 | 510 | 3.8 | –
N#Cc1ccc2c(CNCCCCNc3ccnc4cc(Cl)ccc34)csc2c1 | 1290 | 4250 | 1240 | 3.29 | 3.4 | 38.9 | 1230 | 3.4 | –
CN(CCCCCCCCNc1ccnc2ccccc12)Cc1ccc(-c2ccc(-c3ccc(C#N)cc3)s2)cc1 | – | 3850 | 1060 | – | 4.8 | – | 800 | 3.6 | –
CCN(CC)CCCC(C)Nc1ccnc2c1CCCC2 (stereo not drawn) | – | > 69100 | > 69100 | – | > 1 | – | > 69100 | > 1 | –
Fc1ccc2scc(-c3ccc(CNCCCCNc4ccnc5cc(Cl)ccc45)cc3)c2c1 | – | 4280 | 850 | – | 4.2 | – | 1020 | 5 | –
CC(CCCNCc1ccc(-c2csc3ccc(C#N)cc23)cc1)Nc1ccnc2ccccc12 (stereo not drawn) | 790 | 2790 | 1220 | 3.51 | 1.8 | 42.2 | 1550 | 2.3 | –
Clc1ccc2c(NCCCNCc3csc4ccccc34)ccnc2c1 | 1850 | 2960 | 1310 | 1.6 | 2.6 | 26.4 | 1140 | 2.3 | –
